Values after ≈ are worked out from the molar mass of the structure shown. Active and inactive are the calls of the source. The calls are words filed in the database; no cut-off is given here.

The nature of series [1]: Inhibition of N-terminal FLAG-tagged and C-terminal SBP-tagged Staphylococcus aureus recombination UppS assessed as reduction in IPP condensation to growing prenyl chain by measuring pyrophosphate production incubated for 30 mins.
Series [2] concerns Staphylococcus aureus. The series can be described thus: Binding affinity to N-terminal FLAG-tagged and C-terminal SBP-tagged Staphylococcus aureus recombinant UppS expressed in Escherichia coli by affinity selection based ELT screen assay.
Series [3] concerns the target T1, Ditrans,polycis-undecaprenyl-diphosphate synthase ((2E,6E)-farnesyl-diphosphate specific) (Acinetobacter baumannii, UniProt V5VCK8).
T1 sequence (V5VCK8 whole entry): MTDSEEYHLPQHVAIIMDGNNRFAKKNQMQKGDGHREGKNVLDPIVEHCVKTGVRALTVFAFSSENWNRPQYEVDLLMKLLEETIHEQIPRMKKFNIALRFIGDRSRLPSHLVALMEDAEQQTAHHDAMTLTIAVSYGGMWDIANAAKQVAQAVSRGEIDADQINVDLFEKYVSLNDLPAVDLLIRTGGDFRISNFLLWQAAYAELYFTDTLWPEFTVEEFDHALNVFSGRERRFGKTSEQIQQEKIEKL
Briefly: Inhibition of hexa-histidine tagged Acinetobacter baumannii UppS expressed in Escherichia coli assessed as reduction in IPP condensation to growing prenyl chain by measuring pyrophosphate production.

Series [4] deals with T2, Ditrans,polycis-undecaprenyl-diphosphate synthase ((2E,6E)-farnesyl-diphosphate specific) (Klebsiella pneumoniae, UniProt A0A080SPQ8).
T2 sequence (A0A080SPQ8 whole entry): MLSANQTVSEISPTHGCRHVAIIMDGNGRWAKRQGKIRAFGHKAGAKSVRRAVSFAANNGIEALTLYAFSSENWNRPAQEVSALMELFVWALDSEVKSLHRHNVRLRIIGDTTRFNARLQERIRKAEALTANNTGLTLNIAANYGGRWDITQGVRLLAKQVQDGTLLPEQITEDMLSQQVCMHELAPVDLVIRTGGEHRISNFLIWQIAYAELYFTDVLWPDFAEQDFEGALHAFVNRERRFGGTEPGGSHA
The series can be described thus: Inhibition of hexa-histidine tagged Klebsiella pneumoniae UppS expressed in Escherichia coli assessed as reduction in IPP condensation to growing prenyl chain by measuring pyrophosphate production.

Series [5] has as its target T3, Ditrans,polycis-undecaprenyl-diphosphate synthase ((2E,6E)-farnesyl-diphosphate specific) (Pseudomonas aeruginosa (strain ATCC 15692 / DSM 22644 / CIP 104116 / JCM14847 / LMG 12228 / 1C / PRS 101 / PAO1), UniProt Q9HXY2).
T3 sequence (Q9HXY2 whole entry): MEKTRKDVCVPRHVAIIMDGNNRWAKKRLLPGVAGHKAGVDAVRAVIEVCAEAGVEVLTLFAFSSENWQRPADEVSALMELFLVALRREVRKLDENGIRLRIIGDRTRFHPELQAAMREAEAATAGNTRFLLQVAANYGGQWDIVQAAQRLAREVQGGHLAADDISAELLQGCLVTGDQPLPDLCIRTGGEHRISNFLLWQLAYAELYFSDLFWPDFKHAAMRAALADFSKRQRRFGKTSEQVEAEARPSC
The series can be described thus: Inhibition of hexa-histidine tagged Pseudomonas aeruginosa UppS expressed in Escherichia coli assessed as reduction in IPP condensation to growing prenyl chain by measuring pyrophosphate production incubated for 30 mins.

Series [6] concerns Staphylococcus aureus. The series can be described thus: Binding affinity to N-terminal FLAG-tagged and C-terminal SBP-tagged Staphylococcus aureus recombination UppS assessed change in melting temperature at 10 uM by SYPRO Orange based assay.
Series [7] has as its system Staphylococcus aureus. The series can be described thus: Antibacterial activity against Staphylococcus aureus OXFORD incubated for 18 to 24 hrs by broth microdilution method. The format is functional. (In general: Dilution methods test growth across graded concentrations, often in twofold steps.)
The test system of series [8] is Staphylococcus aureus. Briefly: Antibacterial activity against Staphylococcus aureus WCUH29 incubated for 18 to 24 hrs by broth microdilution method. The format is functional.
The subject of series [9] is Streptococcus pneumoniae. Briefly: Antibacterial activity against Streptococcus pneumoniae 1629 incubated for 18 to 24 hrs by broth microdilution method. The format is functional.
Series [10] concerns Streptococcus pneumoniae. The series can be described thus: Antibacterial activity against Streptococcus pneumoniae Ery2 incubated for 18 to 24 hrs by broth microdilution method. The format is functional.
Series [11] concerns Streptococcus pyogenes. Briefly: Antibacterial activity against Streptococcus pyogenes 1307006P incubated for 18 to 24 hrs by broth microdilution method. The format is functional.
Series [12] deals with Moraxella catarrhalis. Briefly: Antibacterial activity against Moraxella catarrhalis 1502 incubated for 18 to 24 hrs by broth microdilution method. In kind it is functional.
For series [13], the system named is Haemophilus influenzae. Briefly: Antibacterial activity against Haemophilus influenzae H128 incubated for 18 to 24 hrs by broth microdilution method. In kind it is functional.
The subject of series [14] is Haemophilus influenzae. Briefly: Antibacterial activity against Haemophilus influenzae H128 deficient in AcrA incubated for 18 to 24 hrs by broth microdilution method. In kind it is functional.
The subject of series [15] is Klebsiella pneumoniae. Briefly: Antibacterial activity against Klebsiella pneumoniae 1161486a deficient in tolC incubated for 18 to 24 hrs by broth microdilution method. In kind it is functional.
In series [16] the test system is Escherichia coli. The series can be described thus: Antibacterial activity against Escherichia coli 120 deficient in AcrAB incubated for 18 to 24 hrs by broth microdilution method. In kind it is functional.
The subject of series [17] is Pseudomonas aeruginosa. Briefly: Antibacterial activity against Pseudomonas aeruginosa PAO322 deficient in MexA/B/C/D/E/F incubated for 18 to 24 hrs by broth microdilution method. In kind it is functional.
The test system of series [18] is Acinetobacter baumannii. The series can be described thus: Antibacterial activity against Acinetobacter baumannii ACM1010 incubated for 18 to 24 hrs by broth microdilution method. The format is functional.
Series [19] has as its system Staphylococcus aureus. The series can be described thus: Antibacterial activity against Staphylococcus aureus RN4220 transfected with pYH4 in absence of anhydrotetracycline incubated for 18 to 24 hrs by broth microdilution method. The format is functional.
Series [20] concerns Staphylococcus aureus. The series can be described thus: Antibacterial activity against Staphylococcus aureus RN4220 transfected with pYH4 in presence of anhydrotetracycline incubated for 18 to 24 hrs by broth microdilution method. In kind it is functional.
The subject of series [21] is Staphylococcus aureus. Briefly: Antibacterial activity against Staphylococcus aureus RN4220 transfected with pYH4-UppS in absence of anhydrotetracycline incubated for 18 to 24 hrs by broth microdilution method. In kind it is functional.
Series [22] deals with Staphylococcus aureus. Briefly: Antibacterial activity against Staphylococcus aureus RN4220 transfected with pYH4-UppS in presence of anhydrotetracycline incubated for 18 to 24 hrs by broth microdilution method. In kind it is functional. The essentials: (§1)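 S. aureus strain carrying an inducible uppS over-expression plasmid, with anhydrotetracycline inducer at 0.1 µg/mL. MIC was compared with the un-induced system and with a plasmid vector control strain.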

The nature of series [23]: Cytotoxicity against mouse L5178Y TK+/- suspension cells incubated for 72 hrs by Cell-titer-Glo reagent based assay. The conditions noted are these: read-out: TC50.
Series [24] has as its system Staphylococcus aureus. The series can be described thus: Antibacterial activity against Staphylococcus aureus RN4220 expressing wild type UppS incubated for 18 to 24 hrs by broth microdilution method. The format is functional.
Series [25] has as its system Staphylococcus aureus. Briefly: Antibacterial activity against Staphylococcus aureus RN4220 expressing UppS F103L mutant incubated for 18 to 24 hrs by broth microdilution method. The format is functional. The essentials: (§2)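 S. aureus resistant mutants were isolated from the wild-type laboratory strain in the presence of the pyrazole UppS inhibitor and then tested for MIC.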

Series [26] has as its system Staphylococcus aureus. Briefly: Antibacterial activity against Staphylococcus aureus RN4220 expressing UppS F148L mutant incubated for 18 to 24 hrs by broth microdilution method. The format is functional. The method, boiled down:
as §2

The test system of series [27] is Staphylococcus aureus. Briefly: Resistance index, ratio of MIC for antibacterial activity against Staphylococcus aureus RN4220 transfected with pYH4-UppS in presence of anhydrotetracycline to MIC for antibacterial activity against Staphylococcus aureus RN4220 transfected with pYH4-UppS in absence of anhydrotetracycline. The format is functional. The method, boiled down: as §1

As to `Cc1ccc(-c2c(C(=O)N(CCC(N)=O)Cc3ccc(OC(C)C)cc3)cnn2Cc2ccccc2)cc1`, the IC50 in series [1] is 0.97 µM; in [3], over 100 µM; in [4] it was over 100 µM; in series [5] it was over 100 µM. Besides, in series [2], the outcome was Active. In [6], the shift in melting temperature (ΔTm) was determined as 11 °C. Besides, the MIC was 32 to 64 µg/mL (≈ 62.7 to 125 µM) in series [7]; 32 to 64 µg/mL (≈ 62.7 to 125 µM) in series [8]; 128 µg/mL (≈ 251 µM) in [9]; 128 µg/mL (≈ 251 µM) in series [10]; 128 µg/mL (≈ 251 µM) in [11]; 32 µg/mL (≈ 62.7 µM) in series [12]. The MIC in series [13] was over 128 µg/mL; in series [14] it was 32 µg/mL (≈ 62.7 µM); in series [15] it was over 128 µg/mL; in series [16], over 128 µg/mL; in series [17] it was over 128 µg/mL; in series [18], over 128 µg/mL. Further, the MIC in series [19] is 64 µg/mL (≈ 125 µM); in series [20], 32 µg/mL; in [21], 128 µg/mL (≈ 251 µM); in [22], over 128 µg/mL. For the same compound, the CC50 at 72 h in series [23] was found to be 100 µM.

In the case of `C[C@@H](O)[C@H]1C(=O)N2C(C(=O)O)=C(S[C@@H]3CN[C@H](C(=O)N(C)C)C3)[C@H](C)[C@H]12` [MEROPENEM], the MIC in series [7] is 0.125 µg/mL (≈ 0.326 µM); in series [8], 2 µg/mL (≈ 5.22 µM); in [9] it was 0.016 µg/mL (≈ 0.0417 µM); in series [10], 0.016 µg/mL (≈ 0.0417 µM); in series [11], at most 0.008 µg/mL; in series [12], at most 0.008 µg/mL. For the same compound, the MIC stood at 0.125 µg/mL (≈ 0.326 µM) in [13]; 0.125 µg/mL (≈ 0.326 µM) in series [14]; 0.03 µg/mL (≈ 0.0782 µM) in series [15]; 0.03 µg/mL (≈ 0.0782 µM) in series [16]; 0.5 µg/mL (≈ 1.3 µM) in series [17]; 0.5 µg/mL (≈ 1.3 µM) in series [18].

As to `O=C(O)c1cn(C2CC2)c2cc(N3CCNCC3)c(F)cc2c1=O` [CIPROFLOXACIN], the MIC is 0.5 µg/mL (≈ 1.51 µM) in [8]; 0.25 µg/mL (≈ 0.754 µM) in [9]; 2 µg/mL (≈ 6.04 µM) in [10]; 0.5 µg/mL (≈ 1.51 µM) in series [11]; 0.03 µg/mL (≈ 0.0905 µM) in series [12]; at most 0.008 µg/mL in [13]. The MIC in series [14] is at most 0.008 µg/mL; in series [15], at most 0.008 µg/mL; in series [16] it was at most 0.008 µg/mL; in [17], at most 0.008 µg/mL; in series [18] it was over 8 µg/mL.

For `CC(C)Oc1ccc(CN(CCC(N)=O)C(=O)c2cnn(Cc3ccccc3)c2-c2ccc3sccc3c2)cc1`, the 50% inhibitory concentration (IC50) is 0.19 µM in series [1], over 100 µM in series [3], over 100 µM in [4] and over 100 µM in [5]. The outcome in [2] was Active. In series [6], the thermal shift (ΔTm) is 8 °C. Also, the MIC in series [7] is 8 µg/mL (≈ 14.5 µM); in [8] it was 4 to 8 µg/mL (≈ 7.24 to 14.5 µM); in [9], 32 to 64 µg/mL (≈ 57.9 to 116 µM); in series [10], 32 to 64 µg/mL (≈ 57.9 to 116 µM); in [11], 64 µg/mL (≈ 116 µM); in series [12], 8 to 16 µg/mL (≈ 14.5 to 28.9 µM). The MIC is over 128 µg/mL in series [13]; 8 to 16 µg/mL (≈ 14.5 to 28.9 µM) in series [14]; over 128 µg/mL in series [15]; over 128 µg/mL in series [16]; over 128 µg/mL in series [17]; over 128 µg/mL in series [18]. For the same compound, the MIC was 8 µg/mL (≈ 14.5 µM) in [19]; 8 µg/mL in [20]; 32 µg/mL (≈ 57.9 µM) in series [21]; 64 µg/mL in series [22]; 8 µg/mL (≈ 14.5 µM) in [24]; 64 µg/mL (≈ 116 µM) in series [25]. In series [26], the MIC turned out to be 64 µg/mL (≈ 116 µM). The CC50 at 72 h in series [23] came out at 25 µM. The Ratio in series [27] is 2.

By IC50 is commonly meant the midpoint of a concentration-inhibition curve. Broadly, the ΔTm is the change in melting temperature against a reference sample.

The values above are taken from ChEMBL document CHEMBL4428042, “Discovery and Characterization of a Class of Pyrazole Inhibitors of Bacterial Undecaprenyl Pyrophosphate Synthase” (J Med Chem, 2016).
